The list is not random: actives were taken first. Their share in the collection is about 1.6%.
NOD2-RIPK2 inh – blocks binding of human NOD2 to RIPK2; O43353; CHO BLA complementation NOD2-RIPK2, CCF4 ratio; inhibition, % at 4.98 µM; actives 0.38% (n = 360,000); AID 624267; in the data active = inhibition above about 21%;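 also: 0% = vehicle only and 100% = reference blocker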
Dynein transport – blocks dynein driven cargo transport along microtubules; 3617.4 mouse cells, GR-EGFP nuclear translocation imaging; test concentration mostly 20 µM; stimulated with dexamethasone, 1 µM; stronger effect = lower value; z-score, hits read low; actives 0.47% (n = 220,000);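 active = plate z-score of nuclear minus cytoplasmic receptor signal below a set negative limit, without overly bright fluorescence or cell loss, cut at about -3.5 in these data, passing the limit was not always enough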;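 also: z-score of nuclear minus cytoplasmic ring GR-EGFP intensity difference per well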
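Schedule: 48 h induction, then 1 h compound, then 30 min agonist, 37 °C. Buffer or medium: tetracycline-free induction medium containing charcoal-stripped FBS. Reagent: 1.0 µM final dexamethasone stimulus. Evaluation: nuclear versus cytoplasmic GR-EGFP signal, averaged per well. Signal: high-content fluorescence imaging after fixation.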
TLR4-MyD88 BLA – blocks binding of human TLR4 to MyD88; actives 0.18% (n = 200,000); HeLa CL3-4 TLR4/MyD88 BLA complementation, FRET ratio; inhibition, % at 8.4 µM; in the data active = inhibition above about 25%;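 also: 0% = vehicle and 100% = reference inhibitor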
ABHD5-PLIN5 inh – ABHD5-PLIN5 protein interaction inhibition | Q00G26+Q8WTS1 | Split G. princeps luciferase complementation, luminescence, 4 h | inhibition, % at 4 µM | actives 0.78% (n = 360,000) | AID 602281;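 active = inhibition above the mean inhibition across every tested compound plus 3 SD, cut at about 22% in these data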;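 also: 0% = DMSO only wells and the 100% control is not disclosed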
TLR9-MyD88 block – TLR9-MyD88 interaction inhibition; Q9NR96+Q99836; CHO BLA complementation TLR9-MyD88, CCF4 FRET ratio; inhibition, % at 4.98 µM; actives 0.21% (n = 340,000); AID 504734;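 active = inhibition above the mean over all tested compounds plus 3 SD, cut at about 21% in these data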;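 also: 0% = DMSO only wells and 100% = clavulanate BLA inhibitor control wells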
Beta2AR agonist – agonists of human beta-2 adrenergic receptor inducing internalization; Am2.2-beta2AR cells, FAP receptor internalization, flow cytometry; response, % (test concentration not listed); actives 0.43% (n = 340,000); AID 504454;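 active = response above a set limit, near 3 SD of response in nonfluorescent compounds, cut at about 42% in these data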
TLR9-MyD88 cf – confirmation of human TLR9-MyD88 binding inhibitors. shares compounds with TLR9-MyD88 block. CHO TLR9/MyD88 BLA complementation, CCF4 FRET ratio. inhibition, % at 4.98 µM. actives 51% (n = 680). AID 540250;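 active = mean inhibition across three repeats above about 21% taken from the earlier screen, limit read from the data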;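 also: blue over green emission ratio reports constitutive TLR9 MyD88 association via BLA complementation; 0% = DMSO vehicle wells and 100% = clavulanate BLA inhibitor wells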
BLA nonselective – beta-lactamase reporter inhibition, counter-screen artifact; actives 7% (n = 680); inhibition, % at 4.98 µM; AID 540251; CHO-BLA cells, CCF4 FRET ratio, BLA reporter; shares compounds with TLR9-MyD88 block;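 active = mean inhibition above a 50% cutoff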;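 also: counterscreen of TLR9-MyD88 hits on CMV-driven BLA in CHO-K1 cells; 0% = DMSO alone and 100% = clavulanate blocking BLA; higher means less blue over green ratio so more BLA blockade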
TLR9 CHO tox – counter-screen for TLR9-MyD88 inhibitors: cytotoxicity in CHO cells; actives 39% (n = 680); shares compounds with TLR9-MyD88 block; inhibition, % at 4.98 µM; luminescence; in the data active = inhibition above about 11%
* hit, by the source's call.

Results for NC(Cc1ccc(C(F)(F)F)cc1)c1csc(Nc2cc(NCc3ccco3)ncn2)n1 (configuration not stated) ?
NOD2-RIPK2 inh: 6; ABHD5-PLIN5 inh: -1

Results for COC(=O)CSc1nc(N)c2c3c(sc2n1)C(c1ccccc1)SC(c1ccccc1)C3 (configuration not stated) ?
NOD2-RIPK2 inh: 15; Dynein transport: -2.3; TLR4-MyD88 BLA: -1; ABHD5-PLIN5 inh: 3; TLR9-MyD88 block: 26*; Beta2AR agonist: -19; TLR9-MyD88 cf: -4; BLA nonselective: -1; TLR9 CHO tox: 1

What do the screens show for `CNc1ncnc(Sc2nc(N)nc3nc[nH]c23)c1[N+](=O)[O-]`?
NOD2-RIPK2 inh: 2; ABHD5-PLIN5 inh: 12; TLR9-MyD88 block: 2; Beta2AR agonist: -1

How did CC1(C(=O)NCc2cccs2)CCN1C(=O)Cc1ccc(Cl)cc1Cl (configuration not stated) do in these assays?
NOD2-RIPK2 inh: 0; ABHD5-PLIN5 inh: -11

How did COc1ccc(OCC(O)CNC(=O)/C=C/c2cccc([N+](=O)[O-])c2)cc1 (configuration not stated) do in these assays?
NOD2-RIPK2 inh: -1; Dynein transport: -0.69; TLR4-MyD88 BLA: 6; ABHD5-PLIN5 inh: -2; TLR9-MyD88 block: 23*; Beta2AR agonist: -1; TLR9-MyD88 cf: -3; BLA nonselective: -1; TLR9 CHO tox: 2

What do the screens show for `O=C(C1CCCCC1)N1C[C@H](O)[C@@H](n2cc(-c3ccc(F)cc3)nn2)C[C@@H]1c1ccccc1`?
NOD2-RIPK2 inh: -1; ABHD5-PLIN5 inh: 0; TLR9-MyD88 block: 2

Results for O=C1C(CO)C(CO)C(CO)C1CO (configuration not stated) ?
NOD2-RIPK2 inh: -6; ABHD5-PLIN5 inh: 1; TLR9-MyD88 block: 6; Beta2AR agonist: 1

How did O=C(O)Cn1cc(/C=N/Nc2ccc([N+](=O)[O-])cn2)c2ccccc21 do in these assays?
NOD2-RIPK2 inh: 3; ABHD5-PLIN5 inh: -4; TLR9-MyD88 block: 10; Beta2AR agonist: 19

Results for O=C(OCn1ncc(Br)c(Br)c1=O)c1ccccc1Cl ?
NOD2-RIPK2 inh: 82*; Dynein transport: -1.4; TLR4-MyD88 BLA: 14; ABHD5-PLIN5 inh: 10; TLR9-MyD88 block: 32*; Beta2AR agonist: 49*; TLR9-MyD88 cf: 36*; BLA nonselective: 24; TLR9 CHO tox: 100*

How did O=C(NCCCN1CCOCC1)c1ccccc1 do in these assays?
NOD2-RIPK2 inh: 3; Dynein transport: 0.27; TLR4-MyD88 BLA: -1; ABHD5-PLIN5 inh: 1; TLR9-MyD88 block: 0; Beta2AR agonist: -2

How did N#Cc1ccc2c(=O)n(-c3ccccc3)sc2c1 do in these assays?
NOD2-RIPK2 inh: 0; ABHD5-PLIN5 inh: -16; TLR9-MyD88 block: 39*; TLR9-MyD88 cf: 18; BLA nonselective: -3; TLR9 CHO tox: 96*

Results for Cc1cc(NC(=O)c2c(F)cccc2Cl)n(-c2nc3ccccc3[nH]2)n1 ?
NOD2-RIPK2 inh: 8; Dynein transport: -0.77; TLR4-MyD88 BLA: -16; ABHD5-PLIN5 inh: -10; TLR9-MyD88 block: 4; Beta2AR agonist: 5

Results for CC(Sc1nc2ccccc2[nH]1)C(=O)Nc1ccc2c(c1)OCCO2 (configuration not stated) ?
NOD2-RIPK2 inh: 3; Dynein transport: 1.2; TLR4-MyD88 BLA: -4; ABHD5-PLIN5 inh: 1; TLR9-MyD88 block: 9; Beta2AR agonist: -5

What do the screens show for `Cc1cc2nc3c(=O)n(C4CCCCC4)c(=O)[nH]c3nc2cc1N`?
NOD2-RIPK2 inh: 6; Dynein transport: -0.44; TLR4-MyD88 BLA: 12; ABHD5-PLIN5 inh: -18; TLR9-MyD88 block: 28*; Beta2AR agonist: -38; TLR9-MyD88 cf: 20; BLA nonselective: 25; TLR9 CHO tox: 0

Compound activity (PubChem)
